Here are results for 41 compounds from ChEMBL document CHEMBL1143881, “Sulfonamidolactam inhibitors of coagulation factor Xa” (Bioorg Med Chem Lett, 2008).

Assay [1] is described as follows: Selectivity for human factor 10a over thrombin.
Assay [2] is described as follows: Selectivity for human factor 10a over trypsin.
The next assay has as its target Coagulation factor X (Homo sapiens, UniProt P00742). In words: Inhibition of human factor 10a. The gist of the method:
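Inhibition constant (Ki) measured against purified human factor Xa; each value is the average of two independent experiments (n = 2).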

Another assay deals with Plasma. As to the kind of experiment: Anticoagulant efficacy in human citreated plasma assessed as concentration required to double prothrombin time. It counts as functional.

Sequence of Coagulation factor X (P00742 41-179 limits assumed): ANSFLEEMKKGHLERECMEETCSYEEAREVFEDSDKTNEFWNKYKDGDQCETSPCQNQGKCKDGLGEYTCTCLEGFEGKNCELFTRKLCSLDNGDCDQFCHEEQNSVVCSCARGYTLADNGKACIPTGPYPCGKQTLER
Sequence of Coagulation factor X (P00742 235-488 limits assumed): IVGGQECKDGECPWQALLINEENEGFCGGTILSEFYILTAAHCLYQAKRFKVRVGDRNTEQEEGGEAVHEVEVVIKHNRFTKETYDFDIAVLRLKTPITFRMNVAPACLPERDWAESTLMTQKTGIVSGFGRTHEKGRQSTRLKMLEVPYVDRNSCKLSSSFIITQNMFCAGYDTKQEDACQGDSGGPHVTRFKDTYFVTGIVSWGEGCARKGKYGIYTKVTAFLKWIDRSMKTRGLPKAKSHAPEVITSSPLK

One may read the Ki as the equilibrium dissociation constant of an inhibitor or competing ligand from its target. Take `CN(C)CCN(C)C(=O)CN(C1CCCN(c2ccc(-n3ccccc3=O)cc2F)C1=O)S(=O)(=O)c1ccc2cc(Cl)ccc2c1` (stereo unspecified): the Selectivity ratio in assay [1] and in assay [2] was > 1000 each time. Moreover, the Ki at Coagulation factor X turned out to be 0.02 nM. In addition, in the assay on Plasma, the PT came to 3.3 µM.

Regarding `CS(=O)(=O)c1ccccc1-c1ccc(N2CCCC(N(CCCO)S(=O)(=O)c3ccc4cc(Cl)ccc4c3)C2=O)c(F)c1` (stereo unspecified), the Selectivity ratio in assay [1] and in assay [2] was > 1000 in each case. The affinity on Coagulation factor X corresponds to a Ki of 2.3 nM. Moreover, the PT with Plasma was 208 µM.

Take `CS(=O)(=O)c1ccccc1-c1ccc(N2CCCC(NS(=O)(=O)c3ccc(F)cc3)C2=O)c(F)c1` (stereo unspecified): the Selectivity ratio in assay [1] and in assay [2] was > 1000 each time. In addition, the Ki at Coagulation factor X was 44.5 nM.

Consider `O=C1C(NS(=O)(=O)c2ccc3cc(Cl)ccc3c2)CCCN1c1ccc(N2CCCCC2)cc1F` (stereo unspecified), for which the Selectivity ratio in assay [1] and in assay [2] was > 1000 throughout. This compound also showed a Ki on Coagulation factor X of 16 nM.

`CS(=O)(=O)c1ccccc1-c1ccc(N2CCCC(NS(=O)(=O)c3ccccc3)C2=O)c(F)c1` (stereo unspecified): the Selectivity ratio in assay [1] and in assay [2] was > 1000 in each case. This compound had a Ki at Coagulation factor X of 370 nM.

For `COC(=O)C[N+](C)(C)Cc1nccn1-c1ccc(N2CCCC(NS(=O)(=O)c3ccc4cc(Cl)ccc4c3)C2=O)c(F)c1` (stereo unspecified), the Selectivity ratio in assay [1] and in assay [2] was > 1000 throughout. The compound also yielded a Ki on Coagulation factor X of 0.35 nM. In the assay on Plasma, the PT was determined as 13 µM.

For `CN(C)Cc1nccn1-c1ccc(N2CCCC(NS(=O)(=O)c3ccc4cc(Cl)ccc4c3)C2=O)c(F)c1` (stereo unspecified), the Selectivity ratio in assay [1] and in assay [2] was > 1000 throughout. Also, the Ki on Coagulation factor X is 2.4 nM. Further, the PT in the assay on Plasma stood at 13 µM.

Regarding `CS(=O)(=O)c1ccccc1-c1ccc(N2CCCC(NS(=O)(=O)c3ccc(F)c(F)c3)C2=O)c(F)c1` (stereo unspecified), the Selectivity ratio in assay [1] and in assay [2] was > 1000 each time. At Coagulation factor X, this compound returned a Ki of 270 nM.

For `CS(=O)(=O)c1ccccc1-c1ccc(N2CCCC(N(CC(=O)O)S(=O)(=O)c3ccc4cc(Cl)ccc4c3)C2=O)c(F)c1` (stereo unspecified), the Selectivity ratio in assay [1] and in assay [2] was > 1000 throughout. Moreover, at Coagulation factor X, the Ki was 1 nM. In the assay with Plasma, the PT is 250 µM.

Turning to `CS(=O)(=O)c1ccccc1-c1ccc(N2CCCC(NS(=O)(=O)c3cccc4ccc(Cl)cc34)C2=O)c(F)c1` (stereo unspecified), the Selectivity ratio in assay [1] and in assay [2] was > 1000 in each case. In addition, the Ki on Coagulation factor X is 18 nM.

As to `CN(C)CCN(C)C(=O)CN(C1CCCN(c2ccc(N3CCCCC3=O)cc2F)C1=O)S(=O)(=O)c1ccc2cc(Cl)ccc2c1` (stereo unspecified), the Selectivity ratio in assay [1] and in assay [2] was > 1000 throughout. Besides, the Ki on Coagulation factor X was 1.7 nM. Moreover, the PT in the assay on Plasma worked out at 12 µM.

Turning to `CS(=O)(=O)c1ccccc1-c1ccc(N2CCCC(NS(=O)(=O)c3cc(Cl)cc(Cl)c3)C2=O)c(F)c1` (stereo unspecified), the Selectivity ratio in assay [1] and in assay [2] was > 1000 in each case. Also, the Ki on Coagulation factor X worked out at 730 nM.

For `CS(=O)(=O)c1ccccc1-c1ccc(N2CCCC(NS(=O)(=O)c3cccc(Cl)c3)C2=O)c(F)c1` (stereo unspecified), the Selectivity ratio in assay [1] and in assay [2] was > 1000 each time. For the same compound, on Coagulation factor X, the Ki stood at 380 nM.

In the case of `Cc1c(S(=O)(=O)NC2CCCN(c3ccc(-c4ccccc4S(C)(=O)=O)cc3F)C2=O)sc2ccc(Cl)cc12` (stereo unspecified), the Selectivity ratio in assay [1] and in assay [2] was > 1000 each time. The compound also displayed a Ki on Coagulation factor X of 160 nM.

Take `COc1ccc(C(=O)NC2CCCN(c3ccc(-c4ccccc4S(C)(=O)=O)cc3F)C2=O)cc1` (stereo unspecified): the Selectivity ratio in assay [1] and in assay [2] was > 1000 each time. The affinity on Coagulation factor X corresponds to a Ki of 560 nM.

For `COc1ccc(NC2CCCN(c3ccc(-c4ccccc4S(C)(=O)=O)cc3F)C2=O)cc1` (stereo unspecified), the Selectivity ratio in assay [1] and in assay [2] was > 1000 throughout. Affinity on Coagulation factor X was put at a Ki of 450 nM.

With `CS(=O)(=O)c1ccccc1-c1ccc(N2CCCC(NS(=O)(=O)c3ccc(Cl)c(Cl)c3)C2=O)c(F)c1` (stereo unspecified), the Selectivity ratio in assay [1] and in assay [2] was > 1000 in each case. Further, on Coagulation factor X, the Ki was 61 nM.

For `CS(=O)(=O)c1ccccc1-c1ccc(N2CCCC(NS(=O)(=O)c3cnc4ccccc4c3)C2=O)c(F)c1` (stereo unspecified), the Selectivity ratio in assay [1] and in assay [2] was > 1000 in each case. Besides, the Ki on Coagulation factor X came out at 28 nM.

On to `COc1cccc(S(=O)(=O)NC2CCCN(c3ccc(-c4ccccc4S(C)(=O)=O)cc3F)C2=O)c1` (stereo unspecified), for which the Selectivity ratio in assay [1] and in assay [2] was > 1000 throughout. On Coagulation factor X, this compound registered a Ki of 100 nM.

In the case of `CS(=O)(=O)c1ccccc1-c1ccc(N2CCCC(NS(=O)(=O)c3ccc(Cl)cc3)C2=O)c(F)c1` (stereo unspecified), the Selectivity ratio in assay [1] and in assay [2] was > 1000 throughout. At Coagulation factor X, affinity was put at a Ki of 23 nM.

Regarding `CS(=O)(=O)c1ccccc1-c1ccc(N2CCCC(NS(=O)(=O)c3ccc4ncccc4c3)C2=O)c(F)c1` (stereo unspecified), the Selectivity ratio in assay [1] and in assay [2] was > 1000 in each case. Moreover, on Coagulation factor X, affinity was put at a Ki of 73 nM.

On to `CS(=O)(=O)c1ccccc1-c1ccc(N2CCCC(NS(=O)(=O)c3ccc(Cl)s3)C2=O)c(F)c1` (stereo unspecified), for which the Selectivity ratio in assay [1] and in assay [2] was > 1000 throughout. Besides, at Coagulation factor X, the affinity, expressed as Ki, was 5.3 nM.

For `O=C1C(NS(=O)(=O)c2ccc3cc(Cl)ccc3c2)CCCN1c1ccc(-c2ccncc2)cc1F` (stereo unspecified), the Selectivity ratio in assay [1] and in assay [2] was > 1000 in each case. On Coagulation factor X, affinity was put at a Ki of 28 nM.

In the case of `COc1ccc(S(=O)(=O)NC2CCCN(c3ccc(-c4ccccc4S(C)(=O)=O)cc3F)C2=O)cc1` (stereo unspecified), the Selectivity ratio in assay [1] and in assay [2] was > 1000 throughout. Also, the Ki at Coagulation factor X is 53 nM.

Turning to `CCc1ccc(S(=O)(=O)NC2CCCN(c3ccc(-c4ccccc4S(C)(=O)=O)cc3F)C2=O)cc1` (stereo unspecified), the Selectivity ratio in assay [1] and in assay [2] was > 1000 throughout. The compound further registered a Ki on Coagulation factor X of 78 nM.

Take `NC(=O)CN(C1CCCN(c2ccc(-n3ccccc3=O)cc2)C1=O)S(=O)(=O)c1cc2ccc(Cl)nc2s1` (stereo unspecified): the Selectivity ratio in assay [1] and in assay [2] was > 1000 in each case. Also, affinity on Coagulation factor X was put at a Ki of 0.1 nM. Moreover, in the assay with Plasma, the PT was 4.8 µM.

In the case of `COC(=O)CN(C1CCCN(c2ccc(-n3ccnc3C[N+](C)(C)CC(=O)OC)cc2F)C1=O)S(=O)(=O)c1ccc2cc(Cl)ccc2c1` (stereo unspecified), the Selectivity ratio in assay [1] and in assay [2] was > 1000 throughout. This compound registered a Ki on Coagulation factor X of 0.21 nM. For the same compound, in the assay with Plasma, the PT stood at 12 µM.

With `CS(=O)(=O)c1ccccc1-c1ccc(N2CCCC(NS(=O)(=O)c3ccc(C#N)cc3)C2=O)c(F)c1` (stereo unspecified), the Selectivity ratio in assay [1] and in assay [2] was > 1000 in each case. Further, on Coagulation factor X, the Ki came out at 420 nM.

As for `CN(C)CCN(C)C(=O)CN(C1CCCN(c2ccc(-n3ccccc3=O)cc2F)C1=O)S(=O)(=O)c1cc2ccc(Cl)nc2s1` (stereo unspecified), the Selectivity ratio in assay [1] and in assay [2] was > 1000 in each case. Further, affinity on Coagulation factor X was put at a Ki of 0.013 nM. For the same compound, the PT in the assay on Plasma amounted to 2.1 µM.

Regarding `O=C1CCCCN1c1ccc(N2CCCC(NS(=O)(=O)c3ccc4cc(Cl)ccc4c3)C2=O)c(F)c1` (stereo unspecified), the Selectivity ratio in assay [1] and in assay [2] was > 1000 throughout. Moreover, the affinity on Coagulation factor X corresponds to a Ki of 10 nM.

Turning to `CS(=O)(=O)c1ccccc1-c1ccc(N2CCCC(NS(=O)(=O)c3ccc(-c4ccon4)s3)C2=O)c(F)c1` (stereo unspecified), the Selectivity ratio in assay [1] and in assay [2] was > 1000 in each case. In addition, the Ki at Coagulation factor X worked out at 26 nM.

Turning to `CS(=O)(=O)c1ccccc1-c1ccc(N2CCCC(NS(=O)(=O)c3cccnc3)C2=O)c(F)c1` (stereo unspecified), the Selectivity ratio in assay [1] and in assay [2] was > 1000 in each case. The compound also showed a Ki on Coagulation factor X of 2600 nM.

Turning to `CS(=O)(=O)c1ccccc1-c1ccc(N2CCCC(NS(=O)(=O)c3cccc4cc(Cl)ccc34)C2=O)c(F)c1` (stereo unspecified), the Selectivity ratio in assay [1] and in assay [2] was > 1000 in each case. Moreover, on Coagulation factor X, affinity was put at a Ki of 2.2 nM. Besides, the PT in the assay on Plasma came out at 102 µM.

For the compound `CS(=O)(=O)c1ccccc1-c1ccc(N2CCCC(NS(=O)(=O)Cc3ccccc3)C2=O)c(F)c1` (stereo unspecified), the Selectivity ratio in assay [1] and in assay [2] was > 1000 each time. The compound further displayed a Ki on Coagulation factor X of 3200 nM.

`COC(=O)CN(C1CCCN(c2ccc(-c3ccccc3S(C)(=O)=O)cc2F)C1=O)S(=O)(=O)c1ccc2cc(Cl)ccc2c1` (stereo unspecified): the Selectivity ratio in assay [1] and in assay [2] was > 1000 in each case. The same compound returned a Ki on Coagulation factor X of 0.88 nM. In the assay with Plasma, the PT was 89 µM.

As to `O=C(O)CN(C1CCCN(c2ccc(-n3ccccc3=O)cc2)C1=O)S(=O)(=O)c1cc2ccc(Cl)nc2s1` (stereo unspecified), the Selectivity ratio in assay [1] and in assay [2] was > 1000 in each case. Also, affinity on Coagulation factor X was put at a Ki of 0.13 nM. The PT with Plasma was determined as 16 µM.

With `CS(=O)(=O)c1ccccc1-c1ccc(N2CCCC(NS(=O)(=O)c3cc(Cl)ccc3Cl)C2=O)c(F)c1` (stereo unspecified), the Selectivity ratio in assay [1] and in assay [2] was > 1000 throughout. Moreover, the affinity at Coagulation factor X, expressed as Ki, was 650 nM.

For `O=C1C(NS(=O)(=O)c2ccc3cc(Cl)ccc3c2)CCCN1c1ccc(-n2ccccc2=O)cc1F` (stereo unspecified), the Selectivity ratio in assay [1] and in assay [2] was > 1000 each time. At Coagulation factor X, this compound showed a Ki of 0.11 nM. The PT in the assay on Plasma was found to be 35 µM.

`CS(=O)(=O)c1ccccc1-c1ccc(N2CCCC(NS(=O)(=O)c3ccc4cn[nH]c4c3)C2=O)c(F)c1` (stereo unspecified): the Selectivity ratio in assay [1] and in assay [2] was > 1000 throughout. Moreover, on Coagulation factor X, the Ki is 19 nM.

As for `CS(=O)(=O)c1ccccc1-c1ccc(N2CCCC(NS(=O)(=O)c3ccc4onc(N)c4c3)C2=O)c(F)c1` (stereo unspecified), the Selectivity ratio in assay [1] and in assay [2] was > 1000 each time. This compound yielded a Ki at Coagulation factor X of 19 nM.

For `CS(=O)(=O)c1ccccc1-c1ccc(N2CCCC(NS(=O)(=O)c3ccc(N)nc3)C2=O)c(F)c1` (stereo unspecified), the Selectivity ratio in assay [1] and in assay [2] was > 1000 each time. The compound further displayed a Ki at Coagulation factor X of 260 nM.
